Reference: ChEMBL document CHEMBL1132110, “Design and fast synthesis of C-terminal duplicated potent C(2)-symmetric P1/P1'-modified HIV-1 protease inhibitors” (J Med Chem, 1999)

Legend:
[1] = target: Human immunodeficiency virus type 1 protease (Human immunodeficiency virus 1, UniProt Q72874); assay: Inhibitory activity against HIV-1 protease expressed in Escherichia coli
MT4 [2] = assay: The anti-HIV activity in the presence of human serum(hs) performed in MT-4 cells with AB+ serum.; assay type: functional; details: read-out: ED50 (the source's name)
How it was run: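 MT4 cells infected with HIV-1 IIIB. Compounds diluted in human AB+ serum were added after 1 h of virus adsorption. Final medium held 50% human serum plus 10% fetal calf serum. Viral replication was read after 6 days as HIV p24 antigen, and the ED50 was derived.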

MT4 [3] = assay: The anti-HIV activity was evaluated in MT-4 cells using colorimetric XTT assay. MT-4 cells were infected with HIV-1,IIb (in vitro); assay type: functional; details: Homo sapiens, read-out: ED50 (the source's name)
How it was run: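 MT4 cells (2 × 10⁴ per well) infected with HIV-1 IIIB at 10–50 TCID50/well. Compounds came from 10 mg/mL DMSO stocks, diluted in medium and added to the cells. Viability was read by XTT after 6 days to monitor the cytopathic effect, and the 50% effective dose (ED50) was determined.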

MT4 [4] = assay: The anti-HIV activity in the presence of MT-4 cells infected mutants HIV-1:M46I,V82F,[…]; assay type: functional; details: Homo sapiens, read-out: ED50 (the source's name)
How it was run: (§1)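 MT4 cells (2 × 10⁴/well) infected with ritonavir-selected mutant HIV-1 (10–50 TCID₅₀/well). Mutants came from passaging cell-free virus under stepwise-increased ritonavir, then one passage without drug; protease gene sequenced. Compounds from 10 mg/mL DMSO stocks diluted in medium. Viability read by XTT after 6 days; ED50 taken as 50% dose.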

MT4 [5] = assay: The anti-HIV activity in the presence of MT-4 cells infected mutants HIV-1:V32I,M46I,V82A.; assay type: functional; details: Homo sapiens, read-out: ED50 (the source's name); how it was run: as §1
MT4 [6] = assay: The anti-HIV activity in the presence of human serum(hs) performed in MT-4 cells iwith AB+ serum.; assay type: functional; details: read-out: ED50 (the source's name)
How it was run: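 MT4 cells infected with HIV-1 IIIB; compounds diluted in human AB+ serum and added after 1 h virus adsorption, final medium 50% human serum plus 10% fetal calf serum. Viral replication measured after 6 days as HIV p24 antigen; ED50 derived.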

CNC(=O)[C@@H](NC(=O)[C@H](OCc1ccc(C2=C(O)C(=O)CCC2)cc1)[C@H](O)[C@@H](O)[C@@H](OCc1ccc(C2=C(O)C(=O)CCC2)cc1)C(=O)N[C@H](C(=O)NC)C(C)C)C(C)C
Ki [1]: 0.3 nM | EC50 (MT4 [2]): 20000 nM | EC50 (MT4 [3]): 3700 nM

CNC(=O)[C@@H](NC(=O)[C@H](OCc1ccc(-c2cccc([N+](=O)[O-])c2)cc1)[C@H](O)[C@@H](O)[C@@H](OCc1ccc(-c2cccc([N+](=O)[O-])c2)cc1)C(=O)N[C@H](C(=O)NC)C(C)C)C(C)C
EC50 (MT4 [4]): 40 nM | EC50 (MT4 [5]): 1100 nM | Ki [1]: 1.4 nM | EC50 (MT4 [2]): 1100 nM | EC50 (MT4 [3]): 50 nM

CNC(=O)[C@@H](NC(=O)[C@H](OCc1ccc(-c2ccccc2)cc1)[C@H](O)[C@@H](O)[C@@H](OCc1ccc(-c2ccccc2)cc1)C(=O)N[C@H](C(=O)NC)C(C)C)C(C)C
EC50 (MT4 [4]): 700 nM | EC50 (MT4 [5]): 400 nM | Ki [1]: 0.7 nM | EC50 (MT4 [2]): 800 nM | EC50 (MT4 [3]): 40 nM

CNC(=O)[C@@H](NC(=O)[C@H](OCc1ccc(-c2cccnc2)cc1)[C@H](O)[C@@H](O)[C@@H](OCc1ccc(-c2cccnc2)cc1)C(=O)N[C@H](C(=O)NC)C(C)C)C(C)C
EC50 (MT4 [4]): > 3000 nM | EC50 (MT4 [5]): > 3000 nM | Ki [1]: 0.3 nM | EC50 (MT4 [2]): 20000 nM | EC50 (MT4 [3]): 2500 nM

CNC(=O)[C@@H](NC(=O)[C@H](OCc1ccc(Br)cc1)[C@H](O)[C@@H](O)[C@@H](OCc1ccc(Br)cc1)C(=O)N[C@H](C(=O)NC)C(C)C)C(C)C
EC50 (MT4 [4]): 1000 nM | EC50 (MT4 [5]): 1200 nM | Ki [1]: 0.3 nM | EC50 (MT4 [2]): 2100 nM | EC50 (MT4 [3]): 800 nM

CNC(=O)[C@@H](NC(=O)[C@H](OCc1ccc(CCc2ccccc2)cc1)[C@H](O)[C@@H](O)[C@@H](OCc1ccc(CCc2ccccc2)cc1)C(=O)N[C@H](C(=O)NC)C(C)C)C(C)C
Ki [1]: 3.8 nM | EC50 (MT4 [3]): 2100 nM

CNC(=O)[C@@H](NC(=O)[C@H](OCc1ccc(-c2cccs2)cc1)[C@H](O)[C@@H](O)[C@@H](OCc1ccc(-c2cccs2)cc1)C(=O)N[C@H](C(=O)NC)C(C)C)C(C)C
EC50 (MT4 [4]): 200 nM | EC50 (MT4 [5]): 300 nM | Ki [1]: 1.2 nM | EC50 (MT4 [2]): 1000 nM | EC50 (MT4 [3]): 40 nM

CNC(=O)[C@@H](NC(=O)[C@H](OCc1ccc(-c2ccccn2)cc1)[C@H](O)[C@@H](O)[C@@H](OCc1ccc(-c2ccccn2)cc1)C(=O)N[C@H](C(=O)NC)C(C)C)C(C)C
Ki [1]: 0.6 nM | EC50 (MT4 [2]): 3600 nM | EC50 (MT4 [3]): 800 nM

CNC(=O)[C@@H](NC(=O)[C@H](OCc1ccc(-c2ccsc2)cc1)[C@H](O)[C@@H](O)[C@@H](OCc1ccc(-c2ccsc2)cc1)C(=O)N[C@H](C(=O)NC)C(C)C)C(C)C
EC50 (MT4 [4]): 200 nM | EC50 (MT4 [5]): 300 nM | EC50 (MT4 [2]): 800 nM | EC50 (MT4 [3]): 40 nM

CNC(=O)[C@@H](NC(=O)[C@H](OCc1ccc(/C=C/C(=O)OC)cc1)[C@H](O)[C@@H](O)[C@@H](OCc1ccc(/C=C/C(=O)OC)cc1)C(=O)N[C@H](C(=O)NC)C(C)C)C(C)C
Ki [1]: 0.09 nM | EC50 (MT4 [2]): 5700 nM | EC50 (MT4 [3]): 800 nM

CNC(=O)[C@@H](NC(=O)[C@H](OCc1ccc(-c2nccs2)cc1)[C@H](O)[C@@H](O)[C@@H](OCc1ccc(-c2nccs2)cc1)C(=O)N[C@H](C(=O)NC)C(C)C)C(C)C
EC50 (MT4 [4]): > 3000 nM | EC50 (MT4 [5]): > 3000 nM | Ki [1]: 0.6 nM | EC50 (MT4 [2]): 400 nM | EC50 (MT4 [3]): 300 nM

CNC(=O)[C@@H](NC(=O)[C@H](OCc1ccccc1)[C@H](O)[C@@H](O)[C@@H](OCc1ccccc1)C(=O)N[C@H](C(=O)NC)C(C)C)C(C)C
EC50 (MT4 [4]): 20000 nM | EC50 (MT4 [6]): 20000 nM | EC50 (MT4 [3]): 1500 nM
